IMP-1 inh-1: inhibitors of Pseudomonas aeruginosa IMP-1 metallo-beta-lactamase. purified IMP-1, nitrocefin hydrolysis, epi-absorbance fluorescence. 290,000 tested, 0.45% active. AID 1556. inhibition, % at 5.6 µM;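 active means inhibition above the mean plus 3 SD of all compounds in the same screening run, cut at about 4.5% in these data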
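Test system: recombinant IMP-1 enzyme, purified / Medium: HEPES buffer pH 7.1 with ZnSO4 and Brij 35 / Doses: single dose, 5.6 µM / Times: 25 °C, 15 min preincubation, 25 min reaction / Detection: Epi-absorbance via hydrolysed-nitrocefin quenching of white-plate fluorescence, 480/530 nm, EDTA stop / Evaluation: percent inhibition from optical density relative to buffer-blank wells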
PABP1 MLLE inh: blocks PAM2 peptide binding to the PABP1 MLLE domain. GST-MLLE / FITC-PAM2 fluorescence polarization. inhibition, % at 20 µM. P11940. 360,000 tested, 0.36% active; in the data active means inhibition above about 35%, passing the limit was not always enough
VIM-2 inh: inhibitors of Pseudomonas aeruginosa VIM-2 metallo-beta-lactamase | purified VIM-2, nitrocefin hydrolysis, epi-absorbance fluorescence | 290,000 tested, 0.89% active | inhibition, % at 5.6 µM;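 active means inhibition above the mean of all tested compounds plus 3 SD, cutoff set per screening run, cut at about 7.5% in these data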;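 further: red hydrolysis product quenches plate fluorescence so inhibitors raise well fluorescence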
eIF4H FP inh: inhibitors of RNA binding by human eIF4H. Q15056. eIF4H fluorescence polarization binding assay. inhibition, % at 35 µM. 290,000 tested, 0.94% active. AID 2012;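 further: calls also rest on retests at 20 µM and on dose response follow-up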
PABP FP inh: blocks human PABP binding to poly(A) RNA; P11940; fluorescence polarization; calls only at 35 µM; 290,000 tested, 1% active; AID 2014;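 further: calls also rest on retests at 20 µM and on dose response follow-up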
IMP-1 inh-2: IMP-1 inhibition, counter-screen for VIM-2 inhibitors. AID 1856. inhibition, % at 5.6 µM. shares compounds with VIM-2 inh. purified IMP-1, nitrocefin hydrolysis, epi-absorbance fluorescence. 1,300 tested, under 10 active
VIM-2 FRET ctr: VIM-2 FRET inhibition, artifact counter-screen; shares compounds with VIM-2 inh; purified VIM-2, CCF2 FRET substrate hydrolysis; inhibition, % at 5.6 µM; 1,300 tested, 23% active; AID 1857;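 active means inhibition above the mean of all tested compounds plus 3 SD, cut at about 19% in these data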
TEM-1 inh: blocks E. coli TEM-1 beta-lactamase in VIM-2 selectivity screen. inhibition, % at 5.6 µM. 1,300 tested, 3% active. Purified TEM-1, nitrocefin hydrolysis, epi-absorbance fluorescence. shares compounds with VIM-2 inh;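 active means inhibition above that campaign's mean inhibition plus 3 SD, cut at about 0.46% in these data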
Target sequence (P62593 whole entry, looked up): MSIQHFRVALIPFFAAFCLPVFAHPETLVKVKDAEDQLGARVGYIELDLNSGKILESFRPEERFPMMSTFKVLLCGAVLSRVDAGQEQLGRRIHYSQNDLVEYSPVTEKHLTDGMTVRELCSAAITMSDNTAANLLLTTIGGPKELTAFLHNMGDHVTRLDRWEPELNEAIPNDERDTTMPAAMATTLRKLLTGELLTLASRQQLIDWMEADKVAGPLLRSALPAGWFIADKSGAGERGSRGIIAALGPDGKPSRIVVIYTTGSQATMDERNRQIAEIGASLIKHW
VIM-2 confirm 2: confirmation of P. aeruginosa VIM-2 metallo-beta-lactamase inhibitors. shares compounds with VIM-2 inh. purified VIM-2, nitrocefin hydrolysis, epi-absorbance. 1,300 tested, 96% active. inhibition, % at 5.6 µM;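 active means inhibition of the VIM-2 beta-lactamase enzyme above about 11% from the earlier first-round screen, limit read from the data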
A number is an active result; – = inactive; · = no result shown. The list is not random: actives were taken first. Their share in the collection is about 2.2%. Unless noted, how the calls were made is not given here.

SMILES | IMP-1 inh-1 | PABP1 MLLE inh | VIM-2 inh | eIF4H FP inh | PABP FP inh | IMP-1 inh-2 | VIM-2 FRET ctr | TEM-1 inh | VIM-2 confirm 2
CCCc1cc(=O)oc2cc(C)cc(OCC(=O)NCCN3CCOCC3)c12 | – | – | – | – | – | · | · | · | ·
CC(C(=O)O)c1cccc(C(=O)c2ccccc2)c1 (stereo not drawn) | – | – | 18 | – | – | – | 52 | – | 34
Cc1cc2ccccc2n1CCNC(=O)C(C)(C)C | · | – | · | – | – | · | · | · | ·
O=[N+]([O-])c1ccccc1/C=N/n1c(-c2ccccc2)n[nH]c1=S | – | – | – | – | – | · | · | · | ·
Cc1nc(-c2ccc(F)cc2)c(CC(=O)N(C)CC(=O)Nc2ccc(Cl)c(C(F)(F)F)c2)s1 | · | – | · | · | · | · | · | · | ·
CCCc1cc(=O)oc2c3c(cc(OCC(=O)N[C@@H](C)C(=O)O)c12)OC(C)(C)CC3 | – | – | 17.5 | – | – | – | 40.6 | – | 24.4
Cc1cc(NCCCn2ccnc2)n2nc(-c3ccc(F)cc3)cc2n1 | – | – | 41 | – | – | – | – | 3.0 | 67
Cc1cccn2c(=O)c3cc(C(=O)NC4CCCCC4)n(C)c3nc12 | – | – | – | – | – | · | · | · | ·
COc1ccc(OC)c(Nc2cc(C)nc3nc(C)nn23)c1 | – | – | 15 | – | – | – | – | – | 30
CN1CCN(c2ccc(NC(=O)c3sc4ccccc4c3Cl)cc2)CC1 | – | – | 22 | – | – | – | – | – | 51
COCC(C)N1CCC(n2nccc2NC(=O)CCOc2ccccc2)CC1 (stereo not drawn) | – | – | – | – | – | · | · | · | ·
CC(=O)Nc1nc(CCN2C(=O)c3ccccc3C2=O)cs1 | – | – | – | – | – | · | · | · | ·
CCSc1nnc2ccc(-c3ccc(OC)c(OC)c3)nn12 | – | – | 31 | – | – | – | – | – | 44
COc1cccc(C(C)NC(=O)Cc2cccs2)c1 (stereo not drawn) | – | – | – | – | – | · | · | · | ·
CCn1c(SCC(=O)Nc2nccs2)nnc1-c1ccc(C)cc1 | – | – | – | – | – | · | · | · | ·
Cc1ccc(-c2n[nH]c(=S)n2-c2ccccc2)cc1 | – | – | 13.0 | – | – | – | 34.6 | – | 22.8
O=C(Nc1ccncc1)C1CCN(S(=O)(=O)c2ccccc2C(F)(F)F)CC1 | – | – | – | – | – | · | · | · | ·
O=C(O)c1cc2ccc3ccccc3c2[nH]1 | – | – | 14 | – | – | – | 18 | – | 16
Cc1cccn2c(=O)c3cc(C(=O)NC4CCCC4)n(C)c3nc12 | – | – | 14 | – | – | – | – | – | 22
O=C1c2ccccc2C(=O)N1c1cccc2cccnc12 | – | – | 14.1 | 64.5 | – | – | – | – | –
COC(=O)c1ccccc1Nc1cc(C)nc2nc(C)nn12 | – | – | 13 | – | – | – | – | – | 29
CC(C)(C)C(=O)Nc1nnc(SCC(=O)NCc2cccs2)s1 | – | – | 56.3 | – | – | – | 78.6 | – | 61.3
Cc1cc(-c2ccccc2)nc2cc(C(=O)NCCCn3ccnc3)nn12 | – | – | 17 | – | – | – | – | – | 28
CCC(=O)Nc1ccc(C(=O)CSc2nnc(-c3ccc(NS(C)(=O)=O)cc3)n2C)cc1OC | – | – | – | – | – | · | · | · | ·
CN1CCN(C(=O)CCc2nc3ccccc3c(=O)[nH]2)CC1 | – | – | 21.3 | – | – | – | – | – | 42.0
SMILES | IMP-1 inh-1 | PABP1 MLLE inh | VIM-2 inh | eIF4H FP inh | PABP FP inh | IMP-1 inh-2 | VIM-2 FRET ctr | TEM-1 inh | VIM-2 confirm 2
Cc1csc2c(C#N)c(=O)c3c(n12)CCC3 | – | – | 13.9 | – | – | – | – | – | 21.7
CCCSC1=C(C#N)C(c2ccc(Cl)cc2Cl)CC(=O)N1 (stereo not drawn) | – | – | – | – | – | · | · | · | ·
Cc1nc2ccccc2c2oc(C(=O)N3CCN(C4CCCCC4)CC3)cc12 | – | – | 19.4 | – | – | – | – | – | 37.6
CC(C)N1CC(C(=O)Nc2cc(Cl)cc(Cl)c2)CC1=O (stereo not drawn) | – | – | – | – | – | · | · | · | ·
CCSc1ccc2nnc(-c3cccs3)n2n1 | – | – | 17 | – | – | – | – | – | 28
Cc1nn2c(NCCCN(C)C)c3c(nc2c1-c1ccccc1)CCCC3 | – | – | 45 | – | – | – | – | – | 53
Cc1ccccc1-c1nn(-c2ccc(F)cc2F)cc1CNCC(C)O (stereo not drawn) | – | – | – | – | – | · | · | · | ·
Cc1ccc(/C=c2\sc3nc(-c4cccnc4)nn3c2=O)cc1 | – | – | 56.3 | – | – | – | 64.7 | – | 59.9
CCOC(=O)c1c(S(=O)(=O)Nc2ccccn2)c(C)n(C)c1C | – | – | – | – | – | · | · | · | ·
Cc1ccc(-n2c(-c3nn(C)c(C)c3Cl)n[nH]c2=S)cc1 | – | – | 18.9 | – | – | – | 54.0 | – | 36.5
CCOC(=O)c1cnc2c(CC)cccc2c1NCCN1CCOCC1 | – | – | 14 | – | – | – | – | – | 24
FC(F)(F)c1ccc(C2NCCc3sccc32)cc1 (stereo not drawn) | – | – | – | – | – | · | · | · | ·
N#Cc1c(Cl)nc(N/N=C/c2ccccc2)c(Cl)c1Cl | – | – | – | – | – | · | · | · | ·
Cc1cc(OCCCn2ccnc2)ccc1[N+](=O)[O-] | – | – | 28 | – | – | – | – | – | 39
Cc1cc(NCCCO)n2c(nc3ccccc32)c1C#N | – | – | – | – | – | · | · | · | ·
N#Cc1c(-c2ccc(Cl)cc2)c(-c2ccc(Cl)cc2)nn(CCO)c1=O | · | – | · | · | · | · | · | · | ·
COc1ccc2nc(C)cc(Nc3ccc(N4CCOCC4)cc3)c2c1 | – | – | – | – | – | · | · | · | ·
O=C1CSC(c2ccc(Cl)cc2)N1c1cccnc1 (stereo not drawn) | – | – | – | – | – | · | · | · | ·
CN(C)CCN(Cc1ccco1)C(=O)c1cc2c(Cl)nc3ccccc3c2s1 | – | – | 12.7 | – | – | – | – | – | 36.4
CCN(CC)CCn1nc2c3c(cccc3c1=O)-c1ccccc1-2 | – | – | 17 | – | – | – | – | – | 29
C=C[C@H](Cc1ccccc1)N(Cc1ccccc1)S(=O)(=O)N(Cc1ccccc1)[C@H](C=C)Cc1ccccc1 | · | – | · | · | · | · | · | · | ·
CCc1cc(=O)oc2cc(C)cc(OCC(=O)NCCCN3CCOCC3)c12 | – | – | 14 | – | – | – | – | – | 22
CCCc1cc(=O)oc2c3c(cc(OCC(=O)N[C@@H](CSC)C(=O)O)c12)OC(C)(C)CC3 | – | – | 37.0 | – | – | – | 67.8 | – | 43.9
CCCN1CCN(CCCNC(=O)c2cc3c(=O)n(C)c4ccccc4c3n2C)CC1 | – | – | 15.7 | – | – | – | – | – | 30.4
Cc1ccc(-c2csc3n[nH]c(=S)n23)cc1 | – | – | 46 | – | – | – | 70 | – | 57
O=C1NC(Cc2ccccc2)C(=O)N1Cc1cc([N+](=O)[O-])cc2c1OCOC2 (stereo not drawn) | – | – | – | – | – | · | · | · | ·
CC1CN(c2nn3c(=O)c4ccccc4nc3c3ccccc23)CC(C)O1 (stereo not drawn) | – | – | – | – | – | · | · | · | ·
CSCc1cc(N(C)c2ccccc2)nc(-c2ccccn2)n1 | – | – | 64.0 | – | – | – | – | – | 72.2
